High-throughput results from PubChem BioAssay.
D1 mod: allosterically modulates the human D1 dopamine receptor; B-score at 10 µM; P21728; actives 5.9% (n = 58,000); HEK293 D1, CRE-luciferase, dopamine EC30 potentiation; actives deviate in either direction;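 active means luminescence count or its row- and column-corrected plate score outside the 99.7% band of the plate's sample wells, on either side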
Target sequence (P21728 whole entry, looked up): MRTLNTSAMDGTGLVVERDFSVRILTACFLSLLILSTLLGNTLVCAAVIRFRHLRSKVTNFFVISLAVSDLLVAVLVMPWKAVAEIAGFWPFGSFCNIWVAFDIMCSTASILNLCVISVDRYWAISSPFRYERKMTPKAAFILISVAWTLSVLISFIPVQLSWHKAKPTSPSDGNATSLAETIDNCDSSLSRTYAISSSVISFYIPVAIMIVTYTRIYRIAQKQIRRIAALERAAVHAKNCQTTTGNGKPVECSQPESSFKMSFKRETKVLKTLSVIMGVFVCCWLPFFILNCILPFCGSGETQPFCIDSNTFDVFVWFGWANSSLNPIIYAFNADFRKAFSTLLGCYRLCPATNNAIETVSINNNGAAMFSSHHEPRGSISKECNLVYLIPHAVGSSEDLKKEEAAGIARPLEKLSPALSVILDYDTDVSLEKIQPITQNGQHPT
BAP1 inh: human BAP1 deubiquitinase inhibition; AID 436; actives 0.48% (n = 72,000); calls only at 20 µM; recombinant BAP1, Ub-AMC hydrolysis fluorescence kinetic; stronger effect = lower value;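 active means activity remaining at or below 50% of control, provided the compound also passes the data quality filters; inactive means the rest, including low values that fail the filters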
M1 antagonist: blocks the rat M1 muscarinic receptor response to acetylcholine; actives 3.4% (n = 64,000); B-score at 10 µM; P08482; CHO-M1 cells, Fluo-4 calcium, ACh EC80 antagonist mode; stronger effect = lower value;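 active means calcium fluorescence response, raw or row-and-column corrected B-score, differing from the plate sample mean either way at a set confidence level, mostly lower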
HEK293 NFkB inh: lowers PMA/ionomycin-induced NF-kB signal in HEK293 cells. HEK-293 NF-kB luciferase reporter, luminescence. inhibition, % at 3 µM. actives 0.21% (n = 62,000). AID 465;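 active means inhibition above the mean of all tested compounds plus 3 SD, cut at about 40% in these data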
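System – HEK-293 cells with stable firefly luciferase reporter driven by four HIV NF-kB elements · Doses – one dose, 3 µM · Schedule – 1 h compound pre-incubation, 16 h PMA/ionomycin at 37 °C · Technique – luminescence from luciferase substrate reagent · Measure – percent inhibition normalized per plate to DMSO and reference-inhibitor controls · Replicates – tested once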
M1 agonist: agonists of M1 muscarinic receptor | CHO-M1 cells, Fluo-4 calcium fluorescence, agonist mode; stronger effect = higher value | actives 3% (n = 64,000) | B-score at 10 µM;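 active means fluorescence rise, raw or as B-score row- and column-corrected plate score, outside the 99.7% band of its plate's samples, either direction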
DAT uptake mod: modulates human dopamine transporter uptake under cocaine | B-score at 10 µM | Q01959 | AID 449768 | actives 1.3% (n = 110,000) | LLC-PK1 hDAT cells, [14C]-dopamine uptake with cocaine IC80; actives deviate in either direction;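 active means Z score or B-score, a plate-position-corrected score, falls beyond the plate's 99.7% confidence bounds, in either direction; inactive means both scores lie inside the 99.7% bounds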
D1 PAM confirm: confirmation of human D1 dopamine receptor allosteric modulators. shares compounds with D1 mod. HEK293 D1 CRE-luciferase, dopamine EC30 potentiation; stronger effect = higher value. luminescence at 10 µM. actives 88% (n = 2,200). AID 642;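 active means luminescence in either of two replicates above the same-plate mean plus 3 SD of the low-dose dopamine control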
D1 ag no DA: D1 (human) signaling in absence of dopamine. actives 0.8% (n = 1,900). HEK293 D1 CRE-luciferase, luminescence, no dopamine; stronger effect = higher value. shares compounds with D1 mod. AID 646. luminescence at 10 µM; in the data active means luminescence above about 3900
Isoprot counter: counter-screen for D1 modulators: isoproterenol response in HEK293 cells | AID 647 | shares compounds with D1 mod | HEK293 D1 CRE-luciferase, isoproterenol EC30 counter-screen | actives 63% (n = 2,200) | calls only at 10 µM;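 active means luminescence in either replicate above plate mean of wells with a partly effective reference agonist dose plus 3 SD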;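 further: isoproterenol raises cAMP through native beta-adrenoceptor Gs so signal bypasses D1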
Hits are given with their value; - = inactive; . = not tested or not shown; + = active, no number. Hits are enriched below; roughly 7.2% of the tested compounds scored in any of these assays.

SMILES	D1 mod	BAP1 inh	M1 antagonist	HEK293 NFkB inh	M1 agonist	DAT uptake mod	D1 PAM confirm	D1 ag no DA	Isoprot counter
Cc1ccc(-c2nc3cc(NC(=O)c4ccc([N+](=O)[O-])cc4)ccc3o2)cc1	.	-	.	.	.	.	.	.	.
O=C(Nc1ccc(Cl)cc1)NC1CCCCC1Cc1ccco1 (centres undefined)	.	.	.	.	.	-	.	.	.
C=CCn1c(N)c(C(=O)OC(C)CC)c2nc3ccccc3nc21 (centres undefined)	7.5	.	-	-	-	-	14864	-	+
COc1cccc(C2C(C(=O)c3cccs3)=C(O)C(=O)N2CCN(C)C)c1OC (centres undefined)	2.51	-	-	-	-	-	-	.	-
CCOC(=O)CSc1nc2ccc(N3CCOCC3)cc2c(=O)n1Cc1ccc2c(c1)OCO2	6.96	-	-	-	-	.	9824	-	+
COc1ccc(-n2cnc3ccccc32)cc1	.	.	.	.	.	-	.	.	.
COc1cc2c(cc1OC)-c1cc(NC3CC3)nc(=O)n1CC2	5.67	-	-	-	-	-	14400	-	+
Cc1c(Cc2ccccc2)c(=O)oc2cc(OC(C)C)ccc12	.	-	.	.	.	.	.	.	.
CCNc1cc2n(c(=O)n1)CCc1cc(OC)c(OC)cc1-2	-	.	-	-	-	-	.	.	.
C=CCNc1nc2c(c(=O)[nH]c(=O)n2C)n1C	.	-	.	.	.	.	.	.	.
Cc1nc2ccc(Cl)cc2c(-c2ccccc2)c1C1=NN(C(=O)CCC(=O)O)C(c2cccc(Br)c2)C1 (centres undefined)	.	-	.	.	.	.	.	.	.
O=c1[nH]c(SCc2ccccc2Cl)nc2c1cnn2-c1ccccc1	7.56	-	-	-	-	-	-	.	+
CCCC(=O)Nc1c2c(nn1-c1ccc(OC)cc1)CS(=O)C2 (centres undefined)	3.2	-	-	-	-	-	-	-	-
Cc1cc(Br)c2c(c1)=C(c1sc(N3CCCCCC3)nc1O)C(=O)N=2	6	-	-	-	-	-	18480	-	-
Cc1ccc([N+](=O)[O-])cc1NC1OC(CO)C(O)C(O)C1O (centres undefined)	.	-	.	.	.	.	.	.	.
CCOC(=O)c1c(NC(=O)OC)sc(C(=O)N(CC)CC)c1C	4.18	.	-	-	-	-	8956	-	+
N#Cc1nc(-c2ccccc2F)oc1NCc1ccccc1	7.87	-	-	-	-	-	14936	-	+
CCC(C)Sc1nc2c(c(=O)[nH]c(=O)n2C)n1CCc1ccccc1 (centres undefined)	21.4	-	-	-	-	-	20608	-	+
CCCc1cc2c(c(NC(C)=O)n1)c(=O)oc1ccccc12	7.9	-	-	-	-	-	21272	-	+
Cc1ccc(-c2c3c(=O)n(C)c(=O)n(C)c3cn2Cc2ccccc2)cc1	.	.	.	.	.	-	.	.	.
CC(C)(c1ccc(O)cc1)c1ccc(Oc2ccc([N+](=O)[O-])cc2)cc1	.	-	.	.	.	.	.	.	.
CN(C)S(=O)(=O)n1cnc2ccccc21	-	-	-	-	-	-	.	.	.
O=C(OCCN1C(=O)c2cccc([N+](=O)[O-])c2C1=O)C1CCCCC1	.	-	.	.	.	.	.	.	.
C=CCn1c2ccccc2c2nnc(SCN3C(=O)c4ccccc4C3=O)nc21	9.9	.	-	.	-	-	16236	-	+
Cc1ccccc1Cn1c(C(=O)OC(C)C)cc2c1ccn2C	.	.	.	.	.	-	.	.	.
SMILES	D1 mod	BAP1 inh	M1 antagonist	HEK293 NFkB inh	M1 agonist	DAT uptake mod	D1 PAM confirm	D1 ag no DA	Isoprot counter
O=C(Cc1ccccc1)Nc1cccc2c1C(=O)c1ccccc1C2=O	.	-	.	.	.	.	.	.	.
CCCCCCNc1cc2n(c(=O)n1)CCc1cc(OC)c(OC)cc1-2	3.15	.	-	-	-	-	13732	-	+
CCOC(=O)c1c(C)nc2sccn12	2.6	-	-	-	-	-	12992	-	-
Oc1ccc(-c2nc3cnccn3c2Nc2ccc3c(c2)OCCO3)cc1	2.8	-	-	-	-	.	9088	-	+
CC(=O)Oc1c(Cl)c(N2CCOCC2)c(OC(C)=O)c2ccccc12	3.1	-	-	-	-	-	5620	-	-
CC(C)Cn1c(N2CCCCC2)nc2c1c(=O)[nH]c(=O)n2C	.	-	.	.	.	.	.	.	.
COc1ccc(-c2noc(CCC(=O)Nc3cccnc3)n2)cc1OC	4.65	-	-	-	-	-	17976	-	-
OCCn1nc2c3ccccc3nc-2n(-c2ccccc2)c1=S	5.9	-	-	-	-	-7.2	7812	-	-
C=CCSc1nc2sc3c(c2c(=O)n1CC(=C)C)CC(C)(C)OC3	.	-	.	.	.	.	.	.	.
Cc1cc(=O)[nH]c(SCC(=O)Nc2ccc(C(=O)O)cc2)n1	.	.	.	.	.	-	.	.	.
COc1ccccc1-n1c(=O)[nH]c2c(C(N)=O)nc(CC(C)C)nc21	5.9	-	-	-	-	-	9424	-	-
CC1(C)Cc2c(C#N)c(NC3CCCCC3)nc(-c3ccco3)c2CO1	3.42	-	-	-	-	-	8368	-	-
C=CCSc1nc2c(c(=O)[nH]c(=O)n2C)n1C(C)C	9.5	-	-	-	-	-	11684	-	+
CCCCn1c(NC(C)CC)nc2c1c(=O)[nH]c(=O)n2C (centres undefined)	11	-	-	-	-	-	21532	-	+
Cc1nc2c(cc(Oc3ccc(S(=O)(=O)N4CCOCC4)cn3)c3ccsc32)s1	8.5	-	-	-	-	-	12244	-	+
O=S(=O)(c1ccc2oc3ccccc3c2c1)N1CCOCC1	.	.	.	.	.	-	.	.	.
COC(=O)c1ccc(COc2ccc3c4c(c(=O)oc3c2)CCCC4)cc1	.	-	.	.	.	.	.	.	.
Cc1ccc(C(=O)Nc2cccc(C(=O)O)c2)cc1S(=O)(=O)Nc1ccc(Br)cc1	.	-	.	.	.	.	.	.	.
COC(=O)c1ccccc1NC(=O)COc1ccccc1	5.83	-	-	-	-	-	14156	-	+
CCCCCn1c(N(C)Cc2ccccc2)nc2c1c(=O)[nH]c(=O)n2C	14	-	-	-	-	-	21892	-	+
Cc1cccc(Cn2c(N(C)CCO)nc3c2c(=O)[nH]c(=O)n3C)c1	.	.	-	.	-	-	.	.	.
COc1ccccc1-c1nnc(SCC(=O)N2CCC(C)CC2)o1	3.1	-	.	-	.	-	-	.	-
O=C(CSc1nc(-c2ccccc2)cc(C(F)(F)F)n1)NCc1ccco1	.	.	.	.	.	-	.	.	.
CCOCCOC(=O)C1=C(C)Nc2ccc(C)cc2S1	3.9	-	-	-	-	-	7892	-	-
Cc1cc2c(c(=O)n1CCCn1ccnc1)C(c1ccco1)C(C#N)=C(N)O2 (centres undefined)	-	-	-	-	-	-	.	.	.
